Read-outs that look alike come from different tables or passages of the source.
Assays:
mouse β-cells = assay: membrane capacitance, depolarization-induced exocytosis in mouse β-cells; assay type: cell-based; conditions: 1 μmol/l; train of 10 depolarizations; n = 6; control 36.04 ± 4.87
Method in brief: (§1)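 Islets dispersed 2 h post-isolation with 0.0025% trypsin in Ca2+-free buffer and plated on poly-D-lysine coverslips. Mouse cells cultured in medium 199, human cells in DMEM, both with 5.6 mmol/l glucose. Cells exposed to 1 μmol/l test compound for at least 5 min. Exocytosis elicited by 10 × 500-ms depolarisations (1 Hz) from −70 to 0 mV. Total is the summed capacitance increase, normalised as fF/pF. β- and α-cells identified post hoc by insulin or glucagon immunostaining.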

NCX1.7 = NCX1.7 (Homo sapiens, UniProt P32418); assay: excised inside-out patch-clamp, recombinant forward-mode; assay type: biochemical
Method in brief: (§2)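 Excised inside-out patches at 22 ± 1°C from tsA201 cells 24–72 h after calcium-phosphate cotransfection with human NCX1 splice-variant cDNA plus GFP. Patch held at 0 mV. Forward-mode current elicited by raising Ca2+c […]. Peak is the maximal current after activation, late current is at 1 min, total current is the AUC. Concentration-response fitted with the Hill equation. DMSO 0.1% final.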

[1] = test system: cardiac L-type calcium channel; conditions: read-out: IC50s, cardiac L-type calcium channel; cited from earlier work
mouse islets [2] = assay: Fura-2 calcium imaging of mouse islets; assay type: cell-based
human β-cells = assay: membrane capacitance, depolarization-induced exocytosis in human β-cells; assay type: cell-based; conditions: 1 μmol/l; train of 10 depolarizations; n = 4; control 13.01 ± 5.64
Method in brief: as §1

[3] = test system: β-cell L-type calcium channels; assay type: cell-based, human; conditions: 1 μmol/l
NCX1.3 = NCX1.3 (Homo sapiens, UniProt P32418); assay: excised inside-out patch-clamp, recombinant forward-mode; assay type: biochemical
Method in brief: as §2

NCX1.1 = NCX1.1 (Homo sapiens, UniProt P32418); assay: excised inside-out patch-clamp, recombinant forward-mode; assay type: biochemical
mouse α-cells = assay: membrane capacitance, depolarization-induced exocytosis in mouse α-cells; assay type: cell-based; conditions: 1 μmol/l
Method in brief: as §1

[4] = intraperitoneal glucose tolerance tests in mice; assay type: in vivo; conditions: preliminary, data not shown
mouse islets [5] = assay: glucose-stimulated insulin secretion, mouse islet perifusion; assay type: cell-based; conditions: 1 μmol/l
Method in brief: (§3)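 Islets (BALB/c mouse, or human from three donors) preincubated 2 h at 37°C in low-glucose KRB (2.8 mmol/l glucose, 24 NaHCO3, 0.5% BSA, pH 7.4) ± 1 μmol/l test compound, with a solution change at 1 h. Groups of 25 islets perifused at 0.25 ml/min and 37°C: 10 min at 2.8 mmol/l, then 40 min at 11.1 mmol/l glucose. Fractions every 2 min; insulin by ELISA, as ng/ml per 25 islets or 11.1/2.8 fold change.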

NCX1.4 = NCX1.4 (Rattus norvegicus, UniProt Q01728); assay: excised inside-out patch-clamp, recombinant forward-mode; assay type: biochemical; conditions: 5 μmol/l; exon B replaced with A in rat NCX1.3
[6] = test system: β-cell L-type calcium channels; assay type: cell-based, mouse; conditions: 1 μmol/l; n = 7
β-cells = assay: membrane capacitance, calcium infusion experiments; assay type: cell-based; conditions: 1 μmol/l; infusion of 200 nmol/l free Ca2+
Method in brief: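 Whole-cell capacitance in dispersed islet cells with pipette Ca2+ buffered to 200 nmol/l free with EGTA, so Ca2+ is infused directly. Recorded with or without 1 μmol/l test compound, applied for at least 5 min. β-cells identified post hoc by insulin immunostaining.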

NCX1.11 = NCX1.11 (Homo sapiens, UniProt P32418, INS637ALLLNEL); assay: excised inside-out patch-clamp, recombinant forward-mode; assay type: biochemical; conditions: 5 μmol/l; n = 8
Method in brief: as §2

human islets = assay: glucose-stimulated insulin secretion, human islet perifusion; assay type: cell-based; conditions: 1 μmol/l
Method in brief: as §3

## N=C(N)SCCc1ccc(OCc2ccc([N+](=O)[O-])cc2)cc1 [KB-R7943]
Mouse β-cells
  change in total capacitance, mouse β-cells: 118.22 ± 33.48 fF/pF
NCX1.7; 1 μmol/l
  inhibition of recombinant β-cell NCX1.7 FM current: ~25%
NCX1.7; 5 μmol/l, n = 10
  reduction in total FM NCX1.7 activity: 65.57 ± 3.20%
NCX1.7; read-out: IC50, FM late current NCX1.7, late current, 1 min postactivation
  IC50: 1.72 ± 0.09 µM
NCX1.7; read-out: IC50, FM peak current NCX1.7, peak current
  IC50: 4.71 ± 0.15 µM
[1]
  IC50: 3 to 7 µM
Mouse islets [2]; 1 μmol/l
  rate of calcium clearance after removal of the tolbutamide/KCl challenge: significantly slowed
Mouse islets [2]; 1 μmol/l KB-R7943 + 20 μmol/l tolbutamide, 2.8 mmol/l glucose, n = 9
  increase in Ca2+c when added concurrently with tolbutamide: 19.95 ± 6.92%
Mouse islets [2]; 1 μmol/l, 2.8 mmol/l glucose
  effect on Ca2+c levels when applied alone: failed to significantly increase
Mouse islets [2]; 1 μmol/l, 11.1 mmol/l glucose challenge
  increase to the peak Ca2+c response: 83.44 ± 18.27%
Mouse islets [2]; 1 μmol/l, 11.1 mmol/l glucose challenge, n = 9
  increase of average Ca2+c (AUC): 79.98 ± 8.73%
Mouse islets [2]; 1 μmol/l, 15 mmol/l KCl
  effect on Ca2+c levels in the presence of KCl: significantly increases
Human β-cells
  total change in capacitance, human β-cells: 100.20 ± 28.82 fF/pF
[3]
  reduction in total Ba2+ current, human β-cells: 29.54 ± 3.18%
NCX1.3; 1 μmol/l
  inhibition of recombinant β-cell NCX1.3 FM current: ~25%
NCX1.3; 5 μmol/l, n = 10
  reduction in total FM NCX1.3 activity: 69.45 ± 3.12%
NCX1.3; read-out: IC50, FM late current NCX1.3, late current, 1 min postactivation
  IC50: 2.15 ± 0.26 µM
NCX1.3; read-out: IC50, FM peak current NCX1.3, peak current
  IC50: 5.59 ± 0.28 µM
NCX1.1; 5 μmol/l
  inhibition of total FM NCX1.1 activity: failed to inhibit
NCX1.1; read-out: IC50, inhibition of total FM NCX1.1 activity, cardiac splice variant, total current (AUC), tsA201 cells
  IC50: 43 µM
Mouse α-cells
  depolarization-induced capacitance response, mouse α-cells: did not significantly alter
[4]
  blood glucose in intraperitoneal glucose tolerance test: only showed a trend toward KB-R7943 lowering blood glucose
Mouse islets [5]; 2.8 mmol/l glucose
  insulin secretion, mouse islets: without effect
Mouse islets [5]; 11.1 mmol/l glucose
  first- and second-phase insulin secretion, mouse islets: significantly enhanced
NCX1.4
  FM KB-R7943 sensitivity of NCX1.4: dramatically decreased FM KB-R7943 sensitivity
[6]
  reduction in total Ba2+ current, mouse β-cells: 32.66 ± 3.74%
β-cells
  rate at which the capacitance increased, presence vs absence of KB-R7943: not significantly different
NCX1.11
  reduction in total current, FM NCX1.11: 64.3 ± 2.92%
Human islets; 2.8 mmol/l glucose
  insulin secretion, human islets: without effect
Human islets; 11.1 mmol/l glucose
  first- and second-phase insulin secretion, human islets: significantly enhanced

## CCCCNC(=O)NS(=O)(=O)c1ccc(C)cc1 [tolbutamide, Tolbutamide]
Mouse islets [2]; 20 μmol/l tolbutamide, 2.8 mmol/l glucose, n = 9
  increase in the 340/380 nm ratio (Ca2+c): 0.45 ± 0.04
Mouse islets [2]; 20 μmol/l tolbutamide, 2.8 mmol/l glucose, n = 11
  decrease of elevation in Ca2+c upon a second tolbutamide challenge: 21.87 ± 4.58%

Source: paper PMC2889768 (Diabetes, 2010)
